Reference: ChEMBL document CHEMBL2157903, “2-Arylbenzofuran-based molecules as multipotent Alzheimer's disease modifying agents” (Eur J Med Chem, 2012)
Activity calls are given as the source filed them. No cut-off for these calls is given here.

Biological target: Cholinesterase (Homo sapiens, UniProt P06276)
Test: Inhibition of human serum BuChE using butyrylthiocholine iodide as substrate preincubated for 20 mins prior to substrate addition by Ellman's method
Conditions: not given
How it was run: (§1)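 Ellman method with acetylthiocholine iodide (AChE) or butyrylthiocholine iodide (BuChE) as substrate. Enzyme and inhibitor preincubated 20 min at 37 °C before substrate addition. Blanks without enzyme corrected for non-enzymatic hydrolysis. Five inhibitor concentrations giving 20-80% inhibition. IC50 from linear regression of % inhibition vs log final concentration. Mean of two or three independent measurements, each in triplicate.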

Chain of Cholinesterase (P06276 whole entry): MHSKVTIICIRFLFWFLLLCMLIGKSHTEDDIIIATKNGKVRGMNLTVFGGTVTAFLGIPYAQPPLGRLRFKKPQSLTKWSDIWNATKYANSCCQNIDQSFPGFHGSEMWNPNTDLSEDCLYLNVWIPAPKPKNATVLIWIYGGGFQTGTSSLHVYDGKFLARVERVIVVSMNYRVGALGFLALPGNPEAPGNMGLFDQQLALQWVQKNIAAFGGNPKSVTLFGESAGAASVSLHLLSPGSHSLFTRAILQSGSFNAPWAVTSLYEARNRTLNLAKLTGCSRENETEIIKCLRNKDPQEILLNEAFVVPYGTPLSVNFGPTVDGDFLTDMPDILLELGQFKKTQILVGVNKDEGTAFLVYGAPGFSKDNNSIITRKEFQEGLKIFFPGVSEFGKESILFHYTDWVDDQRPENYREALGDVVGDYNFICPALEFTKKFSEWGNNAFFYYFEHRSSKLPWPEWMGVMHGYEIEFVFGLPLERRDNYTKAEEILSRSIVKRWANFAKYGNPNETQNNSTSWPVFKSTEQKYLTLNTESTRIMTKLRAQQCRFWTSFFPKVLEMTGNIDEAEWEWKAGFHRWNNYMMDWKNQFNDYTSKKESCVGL

Structure (SMILES)	IC50
CN(CCCCCOc1ccc(-c2cc3ccccc3o2)cc1)Cc1ccccc1	6.6 µM
CN(CCCCCCCCOc1ccc(-c2cc3ccccc3o2)cc1)Cc1ccccc1	7.47 µM
Cc1ccc(C(=O)c2c(-c3cccc(OCCCCCCCN(C)Cc4ccccc4)c3)oc3ccccc23)cc1	43.9 µM
CN(CCCCCCCOc1cccc(-c2cc3ccccc3o2)c1)Cc1ccccc1	3 µM
CCN(CC)Cc1ccc(C(=O)c2c(-c3ccc(OCCCCCCCN(C)Cc4ccccc4)cc3)oc3ccccc23)cc1	9.42 µM
COc1cccc(C(=O)c2c(-c3cccc(OCCCCCCCN(C)Cc4ccccc4)c3)oc3ccccc23)c1	1.37 µM
CN(CCCCCCCOc1ccc(-c2oc3ccccc3c2C(=O)c2ccc(-c3ccccc3)cc2)cc1)Cc1ccccc1	88.9 µM
CN(CCCCCCCCCOc1ccc(-c2cc3ccccc3o2)cc1)Cc1ccccc1	55.6 µM
CN(CCCCCCCOc1ccc(-c2oc3ccccc3c2C(=O)c2cccc3ccccc23)cc1)Cc1ccccc1	60.1 µM
COc1ccc(C(=O)c2c(-c3cccc(OCCCCCCCN(C)Cc4ccccc4)c3)oc3ccccc23)cc1OC	2.51 µM
CCN(CC)Cc1cccc(C(=O)c2c(-c3ccc(OCCCCCCCN(C)Cc4ccccc4)cc3)oc3ccccc23)c1	3.18 µM
COc1cc(OC)cc(C(=O)c2c(-c3cccc(OCCCCCCCN(C)Cc4ccccc4)c3)oc3ccccc23)c1	0.048 µM

Biological target: Acetylcholinesterase (Homo sapiens, UniProt P22303)
Test: Inhibition of human recombinant AChE using acetylthiocholine iodide as substrate preincubated for 20 mins prior to substrate addition by Ellman's method
Conditions: not given
How it was run: as §1

Chain of Acetylcholinesterase (P22303 whole entry): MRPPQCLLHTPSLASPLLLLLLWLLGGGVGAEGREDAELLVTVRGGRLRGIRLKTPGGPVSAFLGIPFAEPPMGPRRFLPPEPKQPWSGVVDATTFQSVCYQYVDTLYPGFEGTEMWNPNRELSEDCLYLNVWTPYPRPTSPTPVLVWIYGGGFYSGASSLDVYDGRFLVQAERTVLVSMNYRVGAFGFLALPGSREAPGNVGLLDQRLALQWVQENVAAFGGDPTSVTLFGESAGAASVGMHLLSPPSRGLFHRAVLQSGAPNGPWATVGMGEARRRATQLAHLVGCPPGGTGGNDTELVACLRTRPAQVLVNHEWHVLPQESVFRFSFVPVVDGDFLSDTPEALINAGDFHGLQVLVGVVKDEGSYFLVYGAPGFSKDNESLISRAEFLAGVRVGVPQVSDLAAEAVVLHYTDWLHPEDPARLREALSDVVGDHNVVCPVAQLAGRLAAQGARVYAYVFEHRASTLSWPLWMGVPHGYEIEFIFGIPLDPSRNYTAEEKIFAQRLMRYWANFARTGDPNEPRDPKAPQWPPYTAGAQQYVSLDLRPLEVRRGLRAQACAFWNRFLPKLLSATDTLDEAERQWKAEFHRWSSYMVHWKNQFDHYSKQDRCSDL

Structure (SMILES)	IC50
CN(CCCCCCCCOc1ccc(-c2cc3ccccc3o2)cc1)Cc1ccccc1	Not Active
Cc1ccc(C(=O)c2c(-c3cccc(OCCCCCCCN(C)Cc4ccccc4)c3)oc3ccccc23)cc1	Not Active
CN(CCCCCCCOc1cccc(-c2cc3ccccc3o2)c1)Cc1ccccc1	Not Active
COc1cccc(C(=O)c2c(-c3cccc(OCCCCCCCN(C)Cc4ccccc4)c3)oc3ccccc23)c1	Not Active
CN(CCCCCCCOc1ccc(-c2oc3ccccc3c2C(=O)c2ccc(-c3ccccc3)cc2)cc1)Cc1ccccc1	Not Active
CN(CCCCCCCCCOc1ccc(-c2cc3ccccc3o2)cc1)Cc1ccccc1	Not Active
COc1ccc(C(=O)c2c(-c3cccc(OCCCCCCCN(C)Cc4ccccc4)c3)oc3ccccc23)cc1OC	Not Active
COc1cc(OC)cc(C(=O)c2c(-c3cccc(OCCCCCCCN(C)Cc4ccccc4)c3)oc3ccccc23)c1	Not Active

Same assay, conditions: read-out: IC50

Structure (SMILES)	IC50
CN(CCCCCOc1ccc(-c2cc3ccccc3o2)cc1)Cc1ccccc1	215 µM
CCN(CC)Cc1ccc(C(=O)c2c(-c3ccc(OCCCCCCCN(C)Cc4ccccc4)cc3)oc3ccccc23)cc1	100 µM
CN(CCCCCCCOc1ccc(-c2oc3ccccc3c2C(=O)c2cccc3ccccc23)cc1)Cc1ccccc1	101 µM
CCN(CC)Cc1cccc(C(=O)c2c(-c3ccc(OCCCCCCCN(C)Cc4ccccc4)cc3)oc3ccccc23)c1	53 µM

Test system: not listed separately
Test: Inhibition of amyloid beta (25 to 35) fibril formation at 10 uM incubated up to 6 hrs by UV-Vis spectrophotometric analysis
Conditions: not given
How it was run: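 Aβ25-35 at 100 μM final, in 10 mM phosphate buffer pH 7.2, sonicated 1 min on addition. Compound added in MeOH at 10 μM final, with curcumin reference alongside. Polymerization followed by UV-vis at 190-380 nm over 0-6 h. Spectra of compound alone were subtracted. At least three independent runs.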

Structure (SMILES)	inhibition
CN(CCCCCOc1ccc(-c2cc3ccccc3o2)cc1)Cc1ccccc1	Active
CN(CCCCCCCCOc1ccc(-c2cc3ccccc3o2)cc1)Cc1ccccc1	Active
CN(CCCCCCCOc1cccc(-c2cc3ccccc3o2)c1)Cc1ccccc1	81%
CCN(CC)Cc1ccc(C(=O)c2c(-c3ccc(OCCCCCCCN(C)Cc4ccccc4)cc3)oc3ccccc23)cc1	Active
CN(CCCCCCCOc1ccc(-c2oc3ccccc3c2C(=O)c2cccc3ccccc23)cc1)Cc1ccccc1	48%
CCN(CC)Cc1cccc(C(=O)c2c(-c3ccc(OCCCCCCCN(C)Cc4ccccc4)cc3)oc3ccccc23)c1	Active

Test system: not listed separately
Test: Inhibition of amyloid beta (25 to 35) fibril formation incubated up to 6 hrs by UV-Vis spectrophotometric analysis
Conditions: not given
How it was run: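 Aβ25-35, sonicated 1 min, was mixed in 10 mM phosphate buffer (pH 7.2) with compound added in MeOH, on ice. Polymerization was followed by UV-visible spectroscopy at 190–380 nm over 0–6 h. Compound-alone spectra were subtracted, and peptide-alone and curcumin controls were run in parallel. IC50 (0.1–50 range) came from a sigmoidal least-squares fit. At least three independent runs.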

Structure (SMILES)	IC50
CN(CCCCCCCOc1cccc(-c2cc3ccccc3o2)c1)Cc1ccccc1	3.9 µM
CN(CCCCCCCCCOc1ccc(-c2cc3ccccc3o2)cc1)Cc1ccccc1	5.5 µM

Biological target: T1, Cannabinoid receptor 1 (Homo sapiens, UniProt P21554)
Test: Displacement of [3H]CP-55940 from human recombinant CB1 receptor expressed in HEK293 cells after 90 mins
Type: cell-based
Conditions: not given
How it was run: (§2)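 Membranes from HEK-293 cells stably expressing human recombinant CB1 (Bmax 2.5 pmol/mg) or CB2 (Bmax 4.7 pmol/mg). Incubated with [3H]-CP-55,940 (CB1 0.14 nM, Kd 0.18 nM; CB2 0.084 nM, Kd 0.31 nM) and increasing compound concentrations for 90 min at 30 °C. Non-specific binding defined with 10 […] 55212-2. IC50 by non-linear regression, converted to Ki by Cheng-Prusoff. Means of at least n = 3.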

T1 sequence (P21554 whole entry): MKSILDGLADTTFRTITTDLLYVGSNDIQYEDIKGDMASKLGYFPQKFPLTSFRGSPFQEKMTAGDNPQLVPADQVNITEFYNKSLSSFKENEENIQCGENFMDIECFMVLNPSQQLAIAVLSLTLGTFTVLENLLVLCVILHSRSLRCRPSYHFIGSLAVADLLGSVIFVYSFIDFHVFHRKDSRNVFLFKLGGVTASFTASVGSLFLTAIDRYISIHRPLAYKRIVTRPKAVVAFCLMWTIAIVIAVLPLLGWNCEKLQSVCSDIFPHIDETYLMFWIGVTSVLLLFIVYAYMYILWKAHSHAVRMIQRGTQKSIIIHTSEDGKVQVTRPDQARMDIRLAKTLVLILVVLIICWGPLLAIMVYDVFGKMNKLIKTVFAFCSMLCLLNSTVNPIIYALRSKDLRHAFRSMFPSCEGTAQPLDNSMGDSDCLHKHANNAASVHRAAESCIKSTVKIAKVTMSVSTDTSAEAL

Structure (SMILES)	Activity	EC50	Ki
Cc1ccc(C(=O)c2c(-c3cccc(OCCCCCCCN(C)Cc4ccccc4)c3)oc3ccccc23)cc1	inactive	–	–
CCN(CC)Cc1ccc(C(=O)c2c(-c3ccc(OCCCCCCCN(C)Cc4ccccc4)cc3)oc3ccccc23)cc1	–	> 10 µM	> 10 µM
COc1cccc(C(=O)c2c(-c3cccc(OCCCCCCCN(C)Cc4ccccc4)c3)oc3ccccc23)c1	inactive	–	–
CN(CCCCCCCOc1ccc(-c2oc3ccccc3c2C(=O)c2ccc(-c3ccccc3)cc2)cc1)Cc1ccccc1	–	7.74 µM	3.12 µM
CN(CCCCCCCOc1ccc(-c2oc3ccccc3c2C(=O)c2cccc3ccccc23)cc1)Cc1ccccc1	–	> 10 µM	> 10 µM
COc1ccc(C(=O)c2c(-c3cccc(OCCCCCCCN(C)Cc4ccccc4)c3)oc3ccccc23)cc1OC	inactive	–	–
CCN(CC)Cc1cccc(C(=O)c2c(-c3ccc(OCCCCCCCN(C)Cc4ccccc4)cc3)oc3ccccc23)c1	–	> 10 µM	> 10 µM
COc1cc(OC)cc(C(=O)c2c(-c3cccc(OCCCCCCCN(C)Cc4ccccc4)c3)oc3ccccc23)c1	inactive	–	–

Biological target: T1, Cannabinoid receptor 1
Test: Displacement of [3H]CP-55940 from human recombinant CB1 receptor expressed in HEK293 cells at 10 uM after 90 mins
Type: cell-based
Conditions: not given
How it was run: (§3)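 Membranes from HEK-293 cells stably expressing human recombinant CB1 or CB2 were incubated with [³H]-CP-55,940 (0.14 nM for CB1; 0.084 nM for CB2) plus test compound for 90 min at 30 °C. Non-specific binding was defined with WIN 55212-2. Percent displacement of bound radioligand at the maximum tested concentration is reported. At least n = 3 experiments.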

Structure (SMILES)	Activity
CCN(CC)Cc1ccc(C(=O)c2c(-c3ccc(OCCCCCCCN(C)Cc4ccccc4)cc3)oc3ccccc23)cc1	47.7%
CN(CCCCCCCOc1ccc(-c2oc3ccccc3c2C(=O)c2cccc3ccccc23)cc1)Cc1ccccc1	13.8%
CCN(CC)Cc1cccc(C(=O)c2c(-c3ccc(OCCCCCCCN(C)Cc4ccccc4)cc3)oc3ccccc23)c1	29.8%

Biological target: T1, Cannabinoid receptor 1
Test: Displacement of [3H]CP-55940 from human recombinant CB1 receptor expressed in HEK293 cells at 25 uM after 90 mins
Type: cell-based
Conditions: not given
How it was run: as §3

Structure (SMILES)	Activity
CN(CCCCCCCOc1ccc(-c2oc3ccccc3c2C(=O)c2ccc(-c3ccccc3)cc2)cc1)Cc1ccccc1	80%

Biological target: T2, Cannabinoid receptor 2 (Homo sapiens, UniProt P34972)
Test: Displacement of [3H]CP-55940 from human recombinant CB2 receptor expressed in HEK293 cells after 90 mins
Type: cell-based
Conditions: not given
How it was run: as §2

T2 sequence (P34972 whole entry): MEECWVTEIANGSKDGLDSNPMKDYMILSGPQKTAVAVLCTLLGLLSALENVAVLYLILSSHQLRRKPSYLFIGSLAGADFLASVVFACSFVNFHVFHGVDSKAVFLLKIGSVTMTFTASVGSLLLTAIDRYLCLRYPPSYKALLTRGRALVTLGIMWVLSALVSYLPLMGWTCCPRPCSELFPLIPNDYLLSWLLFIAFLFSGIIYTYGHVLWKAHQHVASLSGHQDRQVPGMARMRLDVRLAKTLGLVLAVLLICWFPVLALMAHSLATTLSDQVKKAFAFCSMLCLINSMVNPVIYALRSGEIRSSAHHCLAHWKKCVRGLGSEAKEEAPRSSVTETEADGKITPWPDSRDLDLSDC

Structure (SMILES)	Activity	EC50	Ki
Cc1ccc(C(=O)c2c(-c3cccc(OCCCCCCCN(C)Cc4ccccc4)c3)oc3ccccc23)cc1	inactive	–	–
CCN(CC)Cc1ccc(C(=O)c2c(-c3ccc(OCCCCCCCN(C)Cc4ccccc4)cc3)oc3ccccc23)cc1	–	4.4 µM	1120 nM
COc1cccc(C(=O)c2c(-c3cccc(OCCCCCCCN(C)Cc4ccccc4)c3)oc3ccccc23)c1	inactive	–	–
CN(CCCCCCCOc1ccc(-c2oc3ccccc3c2C(=O)c2ccc(-c3ccccc3)cc2)cc1)Cc1ccccc1	–	7.06 µM	1790 nM
CN(CCCCCCCOc1ccc(-c2oc3ccccc3c2C(=O)c2cccc3ccccc23)cc1)Cc1ccccc1	–	> 10 µM	> 10000 nM
COc1ccc(C(=O)c2c(-c3cccc(OCCCCCCCN(C)Cc4ccccc4)c3)oc3ccccc23)cc1OC	inactive	–	–
CCN(CC)Cc1cccc(C(=O)c2c(-c3ccc(OCCCCCCCN(C)Cc4ccccc4)cc3)oc3ccccc23)c1	–	> 10 µM	> 10000 nM
COc1cc(OC)cc(C(=O)c2c(-c3cccc(OCCCCCCCN(C)Cc4ccccc4)c3)oc3ccccc23)c1	inactive	–	–

Biological target: T2, Cannabinoid receptor 2
Test: Displacement of [3H]CP-55940 from human recombinant CB2 receptor expressed in HEK293 cells at 10 uM after 90 mins
Type: cell-based
Conditions: not given

Structure (SMILES)	Activity
CCN(CC)Cc1ccc(C(=O)c2c(-c3ccc(OCCCCCCCN(C)Cc4ccccc4)cc3)oc3ccccc23)cc1	65.2%
CN(CCCCCCCOc1ccc(-c2oc3ccccc3c2C(=O)c2cccc3ccccc23)cc1)Cc1ccccc1	8.9%
CCN(CC)Cc1cccc(C(=O)c2c(-c3ccc(OCCCCCCCN(C)Cc4ccccc4)cc3)oc3ccccc23)c1	47.3%

Biological target: T2, Cannabinoid receptor 2
Test: Displacement of [3H]CP-55940 from human recombinant CB2 receptor expressed in HEK293 cells at 25 uM after 90 mins
Type: cell-based
Conditions: not given
How it was run: as §3

Structure (SMILES)	Activity
CN(CCCCCCCOc1ccc(-c2oc3ccccc3c2C(=O)c2ccc(-c3ccccc3)cc2)cc1)Cc1ccccc1	86%

Test system: not listed separately
Test: Ratio of curcumin IC50 to compound IC50 for amyloid beta (25 to 35)
Conditions: not given

Structure (SMILES)	Ratio IC50
CN(CCCCCCCOc1cccc(-c2cc3ccccc3o2)c1)Cc1ccccc1	2.5
